From ChEMBL document CHEMBL4513216, “Probing the Open Global Health Chemical Diversity Library for Multistage-Active Starting Points for Next-Generation Antimalarials” (ACS Infect Dis, 2020)

assay: Toxicity liver stage against HepG2, at 10uM; format: cell-based; design: test concentration 10 uM, cell line HepG2-A16-CD81EGFP; settings: human, HepG2-A16-CD81EGFP cells; read-out: INHIBITION
Procedure, shortened: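 Uninfected HepG2-A16-CD81EGFP cells, 3 × 10^3 per well, 1536-well, plated on prespotted compound at 10 μM final, parasite-free screening media added to match infected plates; puromycin 10 μM positive, DMSO 0.5% negative; run in parallel with 48 h PbLuc assay at 37 °C, 5% CO2; viability by CellTiter-Glo luminescence, normalized to controls.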

Row | Structure (SMILES) | cytotoxicity at 10 µM [%]
1 | COCC(=O)N1CCC(c2ccc(OC)cc2)C1 (centres undefined) | 1.81
2 | CN(C)CCNC(=O)c1cc2n(n1)CCN(C(=O)c1ccc[nH]1)C2 | 2.58
3 | Fc1cccc2ncnc(NCC3(N4CCOCC4)CCSC3)c12 (centres undefined) | 50.6
4 | Cc1c(C(=O)N2CCSCC2)sc2nc(C(F)(F)F)ccc12 | -8.58
5 | Cc1ccc(CN(Cc2ccccn2)C(=O)CCC2CCCN(C)C2)s1 (centres undefined) | 18.3
6 | Cc1n[nH]c(C2CN(C(=O)CCc3ccco3)CCO2)n1 (centres undefined) | -1.95
7 | CN(CCc1noc(C2CC2)n1)C(=O)CCc1cc2n(n1)CCCNC2 | -0.645
8 | CCN(C(=O)C1Cc2cc(Cl)ccc2O1)C1CC1 (centres undefined) | 10.1
9 | Cc1ccc(CN2CCc3onc(C(=O)NC(C)C)c3C2)o1 | 11.5
10 | O=c1cc(C2CCNCC2)nc(Cc2cccc(Cl)c2)[nH]1 | -0.869
11 | COc1ccc(CCN(C)C(C(=O)O)c2ccc(F)c(C)c2)cc1OC (centres undefined) | 2.93
12 | O=C(NCCC1CN(C2CCCC2)CCO1)c1cc(=O)[nH]c(=O)[nH]1 (centres undefined) | 0.0145
13 | O=C(N[C@@H]1CCC[C@@H](N2CCOCC2)[C@@H]1O)c1cc2ccccc2[nH]1 | -26.9
14 | Cc1ccc(OCCNC(=O)C(C)n2cncn2)cc1 (centres undefined) | -3.53
15 | COCc1cc(NCCc2ccc(F)cc2)n2nccc2n1 | -12.6
16 | CCC(C)(N)c1nc(=O)c(C)c(C)[nH]1 (centres undefined) | -1.82
17 | COc1cc(NCc2ccncc2)c(-c2nn[nH]n2)cc1OC | 7.91
18 | CNc1nc(C)c(C(=O)N2CCC(C(O)Cc3ccccc3)CC2)s1 (centres undefined) | 3.11
19 | Cc1cnn(C2CCCN(C(=O)c3cccc4c3OCO4)C2)c1 (centres undefined) | -2.23
20 | CCN(CC(=O)Nc1cc(Cl)ccc1C)C(=O)c1ccc(=O)[nH]n1 | -0.898
21 | CN(Cc1cnc(N)nc1)C(=O)C1CC(=O)N(Cc2ccncc2)C1 (centres undefined) | 0
22 | c1cnc(NC[C@@H]2CCC[C@@H]3CN(Cc4cccnc4)C[C@@H]32)nc1 | -14.3

Row | Structure (SMILES) | cytotoxicity at 10 µM [%]
23 | c1cncc(N2CCC3(CCCN(c4ccncc4)C3)CC2)c1 | 1.84
24 | O=C1CCC2(CCCN(C(=O)c3ccoc3)C2)CN1CCc1c[nH]cn1 (centres undefined) | 4.54
25 | COCCN1CCC(Cc2cnc(-c3ccccc3C(=O)O)cn2)CC1 | -11.9
26 | Cc1csc(C(=O)N2CC[C@H](Oc3cccnc3C)[C@@H](O)CC2)c1 | -10.7
27 | O=S(=O)(NC[C@H]1C[C@@H]2CCN1C[C@@H]2CN1CCCC1)c1ccc(Cl)cc1 | -4.38
28 | Cc1nc(C(=O)N2CCN(C(C)c3ccccc3F)CC2)cs1 (centres undefined) | -0.462
29 | CN(C)c1ccnc(C2CCCN2)n1 (centres undefined) | 1.76
30 | CN1CCN(c2ccccc2NC(=O)NCC[S+](C)[O-])CC1 (centres undefined) | -2.41
31 | CC(=O)Nc1ccc(Cl)c(C(=O)N(C)C(C)c2nccs2)c1 (centres undefined) | -42.8
32 | CN(CCCN1CCCCCC1)C(=O)c1ccccc1NCC(=O)O | -4.84
33 | COCc1noc(-c2ccc(N3CCC[C@H]3CO)nc2)n1 | -8.26
34 | N#Cc1csc(CNCCOc2ccc(Cl)cn2)c1 | -5.59
35 | COc1ccccc1CC(=O)N1CC[C@@]2(CCCO2)[C@@H](OC)C1 | 11.7
36 | Cc1noc(C(C)C)c1C(=O)NCCCN1CCNCC1 | -24.7
37 | CCS(=O)(=O)N1Cc2c(Cn3cccc3)nn(C(C)C)c2C1 | 13.6
38 | COc1cc(F)c(CN2CC[C@@](O)(C3CC3)[C@H](C)C2)cc1OC | 0.0489
39 | O=C(O)[C@]12CCCN(C3CCOC3)C[C@H]1CN(c1nncs1)C2 (some centres undefined) | -106
40 | COCCN1CC[C@@H]2OC[C@H](C(=O)N(C)Cc3ccccn3)C[C@@H]2C1 | -98.5
41 | CC(C)(C)C(=O)NCCCc1nc2ccccc2[nH]1 | 5.68
42 | CC(=O)N1CCC(NC(=O)NCc2ncc(-c3ccccc3)o2)CC1 | -44.7
43 | c1ccc(OCC2CC3(CCN(c4ncccn4)CC3)CO2)nc1 (centres undefined) | 0.485
44 | CCc1nccn1C1CCCN(C(=O)c2ccc3[nH]c(=O)[nH]c3c2)C1 (centres undefined) | -3.71

Row | Structure (SMILES) | cytotoxicity at 10 µM [%]
45 | O=C1CCC(=O)N1c1nn(Cc2cccc(F)c2)cc1Cl | -6.61
46 | CN(C)Cc1cn2c(n1)CN(C1CCOC1)CC2 (centres undefined) | 6.43
47 | CCc1ccc(S(=O)(=O)Nc2ccn(CC(=O)OC)n2)cc1 | 7.22
48 | FC(F)(F)c1ccnc(N2C[C@H]3CCN(c4cccnc4)C[C@H]3C2)n1 | 6.88
49 | OC1(CN2CCN(c3cccc(C(F)(F)F)c3)CC2)CNCCOC1 (centres undefined) | -5.13
50 | Cc1cnc(N)c(C(=O)C2CCN(C(=O)c3cnc(C)nc3C)CC2)c1 | -18
51 | Clc1snnc1CN(Cc1cccs1)C1CC1 | -8.78
52 | COc1cc(NCC(c2ccccn2)N2CCOCC2)ncn1 (centres undefined) | -49.1
53 | CC1CN(C)CCN1C(=O)COc1cccc(Oc2ccccn2)c1 (centres undefined) | 10.7
54 | CC(C)N1CCC2(CCN(C(=O)c3cccnc3)CC2)C1 | 5.27
55 | Cn1nc(C2CCN(C(=O)c3cccs3)CC2)c2cccnc21 | -8.72
56 | CCN1CC(C(=O)N2CCc3cc(C(N)=O)n(C)c3C2)CC1=O (centres undefined) | -47.5
57 | Cc1ccc(C(=O)NCCSCc2cccs2)cn1 | -3.95
58 | O=C([C@H]1CCCO1)N1Cc2nccn2CC(COc2cccnc2)C1 (some centres undefined) | 7.45
59 | O=C1CCCCCN1CCc1nc(-c2cccnn2)no1 | -1.75
60 | Cc1cc(CNC(=O)C2CCCCN2C(=O)OC(C)(C)C)no1 (centres undefined) | 4.91
61 | O=C(C1CC=CC1)N1CC[C@@H]2O[C@H](COCC3CCOCC3)CC[C@@H]21 | -0.0499
62 | Cc1nc2sccn2c1CNc1cc(C(=O)O)ccc1F | 4.59
63 | COc1ccc(OC)c(NC(=O)NCC(O)c2ccc(F)c(F)c2)c1 (centres undefined) | 0.746
64 | CNc1cc2c(nn1)CCN(C(=O)c1cccc3c1OCO3)C2 | -10.6
65 | CN(Cc1ccco1)C[C@H]1OC[C@@H]2CCN(Cc3cccnc3)C[C@@H]21 | -7.9
66 | CCn1c(=NC(=O)CSCC(=O)Nc2nccs2)sc2ccccc21 | -2.17

Row | Structure (SMILES) | cytotoxicity at 10 µM [%]
67 | CCOc1ccc(Cl)c(C(=O)NCCS(N)(=O)=O)n1 | -8.72
68 | c1ccc(-c2cc(CN3CCc4cncnc4C3)on2)cc1 | 11.3
69 | O=C1C[C@H]2[C@@H](CCN2Cc2ccccn2)N1CCN1CCOCC1 | -1.45
70 | COc1ccc(CN2CCO[C@H]3CN(C(C)=O)CC[C@H]3C2=O)cc1 | -138
71 | CC(=O)c1cccc(OCCCC(=O)N(C)CCC(F)(F)F)c1 | 4.33
72 | c1cncc(CN2CCc3ncnc(C4CCOC4)c3CC2)c1 (centres undefined) | 5.02
73 | COc1ccccc1C(C)(C)NC(=O)Nc1ccc(F)c(C(N)=O)c1 | -145
74 | CN(C)c1ccnc(N2CCC(NCCOc3ccccc3)CC2)n1 | -4.99
75 | CCN1CCC2(CC1)c1nc[nH]c1CCN2S(C)(=O)=O | 6.33
76 | Cc1cc(C2CCCN(Cc3noc(Cc4ccccc4)n3)C2)n[nH]1 (centres undefined) | 3.65
77 | O=C(Nc1ccc(Cl)cn1)C1CCN(CCc2ccccn2)CC1 | -6.55
78 | Cc1nsc(C(=O)N2CCc3ccccc3C2)n1 | 5.86
79 | Cc1ccc(Cl)c(NC(=O)c2cccc(CN3CC[C@H](O)C3)c2)c1 | -11.9
80 | CN1CCCC(c2cccc(CCC(=O)NCc3ccccn3)n2)C1 (centres undefined) | -14
81 | CN(C)CCNCC1(O)CCCN(Cc2cccc(F)c2F)C1=O (centres undefined) | -8.71
82 | CC(=O)NCc1ccc(S(=O)(=O)NC(=O)c2ccc3c(c2)CCO3)s1 | 16.1
83 | COC(=O)CCN(C)C(=O)c1ccc(-c2cscn2)cc1 | -7.29
84 | Nc1nc(N2CCCCC2)ncc1C(=O)NCc1ccc(F)c(Cl)c1 | -17.2
85 | Cc1c(C(=O)NC(CN2CCCC2=O)c2ccccc2)cnn1C (centres undefined) | -8.7
86 | CN(C)CCOCC1CN(CC2CCOCC2)Cc2nnn(C)c21 (centres undefined) | 3.01
87 | Cc1ccc(C(=O)Nc2cc(C(N)=O)ccc2CN(C)C)cc1Cl | 18.5
88 | c1ncc(CN2CC(Cc3nccc4cc[nH]c34)C2)cn1 | -1.06

Row | Structure (SMILES) | cytotoxicity at 10 µM [%]
89 | CN1CC(C(=O)NCCc2ccc3c(c2)OCO3)CC1=O (centres undefined) | 2.55
90 | CCO[C@H]1CO[C@@]2(CCCN(Cc3nc(C)cs3)C2)C1 | -9.75
91 | Cn1ncc2c1C(COCC1CC1)N(Cc1ccoc1)CC2 (centres undefined) | 1.04
92 | O=C1NC2(Cc3ccccc31)CN(CC1CCNCC1)C2 | 10.8
93 | CCOC(=O)N1CCN(C(=O)c2sc(-c3ccncc3)nc2C)CC1 | -3.3
94 | CCC[C@@H]1CN(C(=O)c2cc(-c3cccs3)n(C)n2)C[C@H]1NS(C)(=O)=O | -1.63
95 | Cc1noc(C)c1CNC(=O)N1CCC(NS(C)(=O)=O)CC1 | -9.41
96 | O=S(=O)(CCc1ccccc1)Nc1cc(Cl)ccn1 | -4.81
97 | Cc1cccc(-c2noc([C@@H]3C[C@@H](O)CN3C3CCOCC3)n2)c1 | 4.9
98 | CCOC(C)c1nccn1Cc1noc(CC)n1 (centres undefined) | -9.06
99 | COCCCC1CCCN(Cc2c(C)ccc3ncccc23)C1 (centres undefined) | -136
100 | COCCNC(=O)NCCc1ccn(-c2ccccc2)n1 | -0.0722
101 | Cc1nnc2n1CCN(C(=O)C(C)Oc1ccc(C#N)cc1)C2 (centres undefined) | -0.643
102 | Cc1cc(C)nc(N2CCC(c3nnc(CN(C)C)n3C3CC3)CC2)n1 | -0.578
103 | Cc1nc(C2(NCC(=O)NC(=O)NCC(F)(F)F)CCCCC2)no1 | 18.4
104 | c1ccn2c(C3CCCN(c4ncnc5c4CCNC5)C3)nnc2c1 (centres undefined) | -7.94
105 | O=C(NCc1nncn1-c1ccccc1)C1CC1 | -13.1
106 | Cc1ccc(CNC2(Cc3cc(CO)on3)COC2)o1 | 0.305
107 | CCN1CCO[C@@H]2CN(S(=O)(=O)c3cccs3)CC[C@@H]2C1 | 4.82
108 | CSCc1cccc(S(=O)(=O)NCCO)c1 | -0.138
109 | Cc1ccc(CN2CCOC3(CCCN(c4cccc(F)c4)C3)C2)o1 (centres undefined) | -70
